Test results taken from the EternaBench riboswitch data.

Tested on: MS2 coat protein
Assay: apparent Kd, MS2 coat protein; higher = weaker binding; RNA-MaP array; tryptophan 2.4 mM where present
Method in brief: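 Stalled E. coli RNA polymerase transcribed the designs on Illumina sequencing-chip clusters. SNAP-549-labelled MS2 coat protein was titrated from 0.7 or 1.5 nM, doubling to 3 µM, without and then with constant ligand, in 100 mM Tris-HCl pH 7.5, 80 mM KCl, 4 mM MgCl2, BSA, DTT, yeast tRNA and Tween-20. Per-cluster binding curves were fitted to green signal normalised to red-channel RNA signal and control-cluster median Fmax. The apparent Kd is the median of the filtered fits.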

[1] = designed as: ON switch for tryptophan, no ligand
[2] = ligand present: tryptophan, designed as: ON switch for tryptophan
[3] = designed as: OFF switch for tryptophan, no ligand
[4] = ligand present: tryptophan, designed as: OFF switch for tryptophan

| Sequence | apparent Kd [1] [nM] | apparent Kd [2] [nM] | apparent Kd [3] [nM] | apparent Kd [4] [nM] |
| --- | --- | --- | --- | --- |
| UGUCAUGGAAACAUGACAGGUCUUACCGGUCGAGGACCGGUACGGCCGCCACUCGAUUGGUGGCACAUGAGGAUCACCCAUGUUA | 29 | 26.7 | – | – |
| GAACAGUCGGACAUGAGGAUCACCCAUGUGCGAGGACCGGUACGGCCGCCACUCGACAAGGGCGGUCCCGAAGCGAACAUACGCG | – | – | 23.8 | 14.7 |
| AUAUAUACAUGAGGAUCACCCAUGUUAUUUCGAGGACCGGUACGGCCGCCACUCGAUAGAGUGGAAGUAACAUUUGUUAGAUGAU | 15.7 | 15.4 | – | – |
| AAACAUGAGGCGGCCGCCACUGUAUGAACAUGAGGAUCACCCAUGUAUGUACCCAUGUGUGUACACAGGACCGGGCCAUGUGGAU | – | – | 28.1 | 19.9 |
| GAGUCCGCGGCGGCCGCCACUCGCGAUAUAACAUGAUAUCAGGACAUGAGGAUCACCCAUGUCACGAGGACCGGGCCGAUCCUCA | 28 | 17.6 | – | – |
| UGUAUUACGAAAGUAGUACAUCGUGUUCGACGAGGACCGGUACGGCCGCCACUCGGACAUGAGGAUCACCCAUGUAGCGAAAGCU | 158 | 256 | – | – |
| AUAAAUAAUAAAUAAAAUAAAAUGGGUGAACGAGGACCGGUACGGCCGCCACUCGGACAUGAGGAUCACCCAUGUCCAUGUGAAA | – | – | 19.5 | 46.1 |
| CGCCACUCGAGUGAUCCUCACGAGUGGCUACGAGGACCGGUACGGCCGCCACUCGAAUUAACAUGAGGAUCACCCAUGUAAUCUA | 56.7 | 27.7 | – | – |
| UCGGAUGCGGCGGCCGCCACUCGCGGAUAACGAUAGCUUAACAUGAGGAUCACCCAUGUGUCAUGGAGGACCGGGCCCAUACCGU | 23.4 | 20.7 | – | – |
| UGUCAGCGAAAGUUGACAUGUCUUGCUGGUCGAGGACCGGUACGGCCGCCACUCGAUCUCUCGCACAUGAGGAUCACCCAUGUUG | 12.6 | 13.4 | – | – |
| CCUAUGCAGUCGGCCGCCACUGAUAACGUUAUCGUUACCUCAGAAACAUGAGGAUCACCCAUGUACAGGACCGGGACUGUAUAGG | – | – | 12.8 | 15.3 |
| ACGACGGCUGCGGCCGCCACUGUACAUGAGGAUCACCCAUGUGUAGUAAUUGGGACCCUGUGUUACAGGACCGGGUAGUUGAUUA | – | – | 34.6 | 69.9 |
| AAUAAUAUCCUCAUGUGAGUCGUACCGUAACGAGGACCGGUACGGCCGCCACUCGAACAUGAGGAUCACCCAUGUAGGUACGACA | 207 | 99.7 | – | – |
| UGCAUUAUACAUGGAUCACCCAUGUAGACACGAGGACCGGUACGGCCGCCACUCGGAAGAGGGAACAUGAGGAUCACCCAUGUGA | 52.5 | 51.5 | – | – |
| CGAGUAAGAACAAUCGAAUAACGGUUUUCGCGAGGACCGGUACGGCCGCCACUCGUGUGAUAUCACACAUGAGGAUCACCCAUGU | 80.2 | 41.2 | – | – |
| GGAAACCCGACGGCCGCCACUAACGGUCUCAAAAGAGGUUGAACACAUGAGGAUCACCCAUGUAAUAGGACCGGGUCGUGUGAAA | 20.3 | 18.5 | – | – |
| GCAUCCUAGUCGGCCGCCACUGCAUCACCAGUGGCAGGUGAUCAACAUGAGGAUCACCCAUGUAGCAGGACCGGGACUAGGAUGC | 135 | 43.7 | – | – |
| AACAUGAGGAUCACCCAUGUACAUUUCGAUCGAGGACCGGUACGGCCGCCACUCGAAAACAUGAGGAUCACCCAUGUUCAACAGG | 296 | 184 | – | – |
| UUAGUAACGACGGCCGCCACUGAAUUUGAACAUGAGGAUCACCCAUGUAGAGAUCCUAGAAUAAACAGGACCGGGUCUGAUAAUG | – | – | 95.7 | 118 |
| GCUACAUGAGGAUCACCCAUGUAUGCGAGCCGAGGACCGGUACGGCCGCCACUCGCUUAACAUGAGGAUCACCCAUGUUUCUCGG | 169 | 125 | – | – |
| AGCCACUCGAGUGAUCCUCACGAGUGGCUACGAGGACCGGUACGGCCGCCACUCGAAUUAACAUGAGGAUCACCCAUGUAAUCAU | 31.5 | 111 | – | – |
| AACAUGAGGAUCACCCAUGUGUCCUCGAAACGAGGACCGGUACGGCCGCCACUCGACGUAUGUUGACGAAAAGUCAGCAUACGAA | – | – | 281 | 885 |
| GGUUACUCUACGGCCGCCACUGAACAUGAGGAUCACCCAUGUAAUGUUCAGUAGUCUUUAGACAACAGGACCGGGUAGUGUAACC | 228 | 215 | – | – |
| GAGGAAACUCACAUGAGGAUCACCCAUGUACGAGGACCGGUACGGCCGCCACUCGAAACCAUGGGCGGUAGUACAUGGAAACAUG | – | – | 72.3 | 263 |
| GCUGGACUUUCGGCCGCCACUGAGAGAGUCGUGUGAACAUGAGGAUCACCCAUGUAAUAUAUAUACAGGACCGGGAGGGUUGUGC | – | – | 11.8 | 11.9 |
| AGACUUCGCAUAGGAAAACUAUGUGAAGUCCGAGGACCGGUACGGCCGCCACUCGUCCUCACAUGAGGAUCACCCAUGUAAAUAA | – | – | 22.2 | 29.1 |
